Assay results from different studies.
Lines come from different studies, so protocols differ.

SMILES	cell line	effect on	mode	technique	time	notes	IC50 [µM]
COc1cc(C2Oc3cc([C@H]4Oc5cc(O)cc(O)c5C(=O)[C@@H]4O)ccc3OC2CO)ccc1O (some centres unmarked)	HepaRG	cell growth or viability		MTT	24 h		142
CCCCc1ccc2[nH]c(NC(=O)OC)nc2c1	FaDu	cell growth or viability			72 h		0.153
CCCn1cnc2ccc(/C=C/C(=O)NO)cc2c1=O	SW-620	cell growth or viability		SRB	48 h		2.7
N[C@@H](CC(=O)N1CCN(C(c2ccc(F)cc2)c2ccc(F)cc2)CC1)C(=O)N1Cc2ccccc2C1	NOMO-1	cell growth or viability		ATP luminescence	48 h		4.7
COc1c2c(cc3c1OCO3)[C@]13C=C[C@H](OC)C[C@H]1N(C2)C[C@H]3OC(=O)c1cccc(C)c1	SAOS-2	cell growth or viability		WST-1			> 10
CC(C)C[C@H](NC(=O)[C@H](Cc1ccccc1)NC(=O)c1cnccn1)B(O)O	SK-MEL3	cell growth or viability		ATP luminescence			0.0099
Nc1nc(Nc2ccccc2)nc2c1ncn2[C@@H]1O[C@H](CO)[C@@H](O)[C@H]1O	FaDu	cell growth or viability			72 h		> 20
COc1ccc(-c2nc3ccccc3[nH]2)cc1O	MCF7	cell growth or viability		MTT	48 h		29.7
COc1ccc(C(=O)O[C@@H]2CN3Cc4c(cc5c(c4OC)OCO5)[C@@]24C=C[C@H](OC)C[C@@H]34)cc1	SAOS-2	cell growth or viability		WST-1			> 10
O=C(/C=C/c1ccc2ncn(Cc3ccccc3F)c(=O)c2c1)NO	SW-620	cell growth or viability		SRB	48 h		1.12
CCCCCCCCCCCC(=O)Oc1c(C)c(O)c(C(=O)/C=C/c2ccccc2)c(OC)c1C	FaDu	cell growth or viability		SRB	72 h		> 50
Cc1[nH]c2ccccc2c1CCNCc1ccc(/C=C/C(=O)NO)cc1	C13	cell growth or viability		crystal violet			0.0093
Cc1cc(-c2nc(C(=O)Nc3cc4oc(N5CCOCC5)nc4nc3N3CC[C@@H](O)C3)co2)ccn1	A20	cell growth or viability			5 days		2.45
CC(C)[C@H](N)C(=O)N1CCC[C@H]1B(O)O	NOMO-1	cell growth or viability		ATP luminescence	48 h		0.165
COc1ccc(-c2nc3ccccc3n2Cc2ccccc2)cc1OC	MCF7	cell growth or viability		MTT			22.2
CN1/C(=N/c2ccc(Cl)cc2)c2cc(C(N)=O)nc3c(N)c(Cl)c(N)c1c23	Calu-3	cell growth or viability					10.4
CCCn1cnc2cc(/C=C/C(=O)NO)ccc2c1=O	SW-620	cell growth or viability		SRB	48 h		1.34
Cc1ccc(S(=O)(=O)N[C@@H](Cc2ccccc2)C(=O)CCl)cc1	THP-1	TNF-α release	inhibitor		17 h	LPS-stimulated	1.08
CC(=O)O[C@H]1C(=O)[C@@]2(C)[C@H]([C@H](OC(=O)c3ccccc3)[C@]3(O)C[C@H](OC(=O)[C@H](O)[C@@H](NC(=O)c4ccccc4)c4ccccc4)C(C)=C1C3(C)C)[C@]1(OC(C)=O)CO[C@@H]1C[C@@H]2O	MCF7	cell growth or viability		MTT			2.35
COc1cccc(C(=O)O[C@@H]2CN3Cc4c(cc5c(c4OC)OCO5)[C@@]24C=C[C@H](OC)C[C@@H]34)c1	SAOS-2	cell growth or viability		WST-1			6.9
CC1(C)CC[C@]2(C)CC[C@]3(C)C(=CC[C@@H]4[C@@]5(C)CC[C@H](O)C(C)(C)[C@@H]5CC[C@]43C)[C@@H]2C1	HEp-2	cell growth or viability		WST-1	48 h		85.6
O=C1Nc2ccc(Cl)cc2[C@@](C#CC2CC2)(C(F)(F)F)O1	FaDu	cell growth or viability			72 h		> 20

SMILES	cell line	effect on	mode	technique	time	notes	IC50 [µM]
O=C(/C=C/c1ccc2ncn(CC3CCCC3)c(=O)c2c1)NO	SW-620	cell growth or viability		SRB	48 h		1.19
CC(C)NCC(O)c1ccc(O)c(O)c1 (racemic)	THP-1	TNF-α release	inhibitor		17 h	LPS-stimulated	0.016
O=Cc1ccc(CO)o1	HEp-2	cell growth or viability		WST-1	48 h		78.9
CC(C)/N=C1\c2cc(C(N)=O)nc3c(N)c(Cl)c(N)c(c23)N1C	Calu-3	cell growth or viability					0.77
C=CCn1c(-c2ccc(Cl)cc2)nc2ccccc21	MCF7	cell growth or viability		MTT			79
CC(CCc1ccc(O)cc1)NCCc1ccc(O)c(O)c1 (centres unmarked)	THP-1	TNF-α release	inhibitor	ELISA	17 h	LPS-stimulated	0.09
COc1cc(Nc2nccc(-c3cnn4nc(OC)ccc34)n2)cc(C(F)(F)F)c1	J82	cell growth or viability		ATP luminescence			0.85
COc1cccc2c1C(=O)c1c(O)c3c(c(O)c1C2=O)C[C@@](O)(C(=O)CO)C[C@@H]3O[C@H]1C[C@H](N)[C@H](O)[C@H](C)O1	SUM159	cell growth or viability		MTT	48 h		4
CC(C)c1ccccc1S(=O)(=O)c1cc(N)c2ncccc2c1[N+](=O)[O-]	FaDu	cell growth or viability			72 h		> 20
O=c1cc(-c2ccc(O)c(O)c2)oc2cc(O)cc(O)c12	HEp-2	cell growth or viability		WST-1	48 h		10.7
Clc1ccc(Cn2c(-c3ccc(Cl)cc3)nc3ccccc32)cc1	MCF7	cell growth or viability		MTT			8.56
CC(=O)O[C@H]1C(=O)[C@@]2(C)[C@H]([C@H](OC(=O)c3ccccc3)[C@]3(O)C[C@H](OC(=O)[C@H](O)[C@@H](NC(=O)c4ccccc4)c4ccccc4)C(C)=C1C3(C)C)[C@]1(OC(C)=O)CO[C@@H]1C[C@@H]2O	Panc02	cell growth or viability		CCK-8	72 h		0.0833
O=c1c(O)c(-c2ccc(O)cc2)oc2cc(O)cc(O)c12	HEp-2	cell growth or viability		WST-1	48 h		30.3
Nc1ncnc2c1ncn2[C@@H]1O[C@H](CO)[C@@H](O)[C@@H]1O	FaDu	cell growth or viability			72 h		> 20
CC(C)[C@H](N)c1nc2cc(-c3ccncc3F)sc2c(=O)[nH]1	CAPAN-1	cell growth or viability		MTT			0.049
Cc1ccc2nc(-c3c(F)cccc3Cl)[nH]c2c1	MCF7	cell growth or viability		MTT	48 h		> 100
CC(C)(C=O)Cc1cc(C(C)(C)C)c(O)c(C(C)(C)C)c1	FaDu	cell growth or viability			72 h		> 20
CNC[C@H](O)c1ccc(O)c(O)c1	THP-1	TNF-α release	inhibitor		17 h	LPS-stimulated	0.07
COc1cc2nc(N3CCN(C(=O)c4ccco4)[C@H]4CCCC[C@H]43)nc(N)c2cc1OC (racemic)	FaDu	cell growth or viability			72 h		14.1
N#Cc1cc([N+](=O)[O-])c2sc(C(N)=O)[n+]([O-])c2c1	THP-1	TNF-α release	inhibitor		17 h	LPS-stimulated	2.96
CCN(CC)CCOC(=O)C1(c2ccc([N+](=O)[O-])cc2)CCCC1	FaDu	cell growth or viability			72 h		> 20
c1ccc2c(-c3nc4ccccc4[nH]3)c3ccccc3cc2c1	MCF7	cell growth or viability		MTT	48 h		13.2
